# According to ChEMBL document CHEMBL3739335, “Phosphonooxymethyl Prodrug of Triptolide: Synthesis, Physicochemical Characterization, and Efficacy in Human Colon Adenocarcinoma and Ovarian Cancer Xenografts” (J Med Chem, 2015):
# Calls of active or inactive are those of the source. The rule behind the calls is not given here.
# Legend:
# Mus musculus [1] = assay: Toxicity in athymic nude mouse xenografted with human HT-29 cells assessed as necrosis at 0.9 mg/kg, ip administered 14 days measured post last dose; type: organism-based; conditions: in vivo, 336 h
# Procedure, shortened: (§1)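 Female athymic nude mice, 7–9 weeks old, received 1.74 × 10^6 HT-29 cells subcutaneously in the right flank in 50% Matrigel/McCoy's 5A. Randomized at 110 mm3, 10 per group. Intraperitoneal dosing in USP saline (0.2 mL) over a 28-day period on the stated schedule. Body weights were taken twice weekly; clinical signs and survival were recorded.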
# [2] = Chemical stability of the compound in buffer assessed as pseudo-first-order rate constant at 4 degC at pH 7.4 by Arrhenius plot analysis; type: physicochemical
# Procedure, shortened: (§2)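 Pseudo-first-order kobsd at each temperature was fitted to an Arrhenius plot, which was extrapolated to 25 and 4 °C. t1/2 and t90 (time for 10% loss) were calculated from the extrapolated kobsd.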
# [3] = Chemical stability of the compound in buffer assessed as compound remaining at pH 1 after 4 hrs by HPLC analysis; type: physicochemical; conditions: read-out: Stability
# Mus musculus [4] = assay: Toxicity in athymic nude mouse xenografted with human A2780 cells assessed as dehydration at 1.2 mg/kg, po administered for 30 days; type: organism-based; conditions: in vivo, 720 h
# Procedure, shortened: (§3)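 Female athymic nude mice, 7–9 weeks old, received 2.5 × 10^6 A2780 cells subcutaneously in the flank in 50% Matrigel/RPMI 1640. Mice were randomized at a mean tumor volume of 188 mm3, 10 per group. Daily oral gavage in USP saline (0.2 mL) for 30 days, dosed on group-mean body weight. Clinical signs, survival and body weights were recorded.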
# HT-29 [5] = assay: Antitumor activity against human HT-29 cells xenografted in athymic nude mouse at 0.9 mg/kg, ip qd administered for 4 weeks; type: functional, organism-based
# Procedure, shortened: (§4)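 Female athymic nude mice, 7–9 weeks, implanted s.c. on right flank with 1.74 × 10^6 HT-29 cells (ATCC, mycoplasma/rodent-pathogen tested) in 50% Matrigel/50% McCoy's 5A; randomized at mean tumor 110 mm3, 10/group. IP dosing in USP saline, 0.2 mL, over a 28-day treatment period. Tumor volume by caliper (L × W2/2) at least twice weekly, tumor weight at necropsy, survival, body weight.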
# [6] = Chemical stability of the compound in buffer assessed as compound remaining at pH 2 after 4 hrs by HPLC analysis; type: physicochemical; conditions: read-out: Stability
# [7] = Chemical stability of the compound in buffer assessed as compound remaining at pH 9 after 24 hrs by HPLC analysis; type: physicochemical; conditions: read-out: Stability
# [8] = Chemical stability of the compound in buffer assessed as compound remaining at pH 6 after 1 hr by HPLC analysis; type: physicochemical; conditions: read-out: Stability
# HT-29 [9] = assay: Antitumor activity against human HT-29 cells xenografted in athymic nude mouse at 0.3 to 0.9 mg/kg, ip qd administered for 28 days; type: functional, organism-based; procedure, shortened: as §4
# [10] = Half life of the compound in buffer at 4 degC at pH 7.4; type: physicochemical; procedure, shortened: as §2
# [11] = Stability of the compound in simulated intestinal fluid assessed as compound remaining at pH 7.5 after 4 hrs by HPLC analysis; type: ADME; conditions: read-out: Stability
# Procedure, shortened: (§5)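 Drug incubated in simulated gastric fluid or simulated intestinal fluid and sampled at 0, 1, 2, 4, 8 and 24 h. Percent remaining was measured by reversed-phase C18 HPLC with photodiode-array detection, using a 20-min gradient of 10–70% acetonitrile against 10 mM sodium phosphate buffer at pH 7.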
# [12] = Shelf life of the compound in buffer assessed as time for 10% loss of compound at 25 degC at pH 7.4; type: physicochemical; procedure, shortened: as §2
# [13] = Stability of the compound in simulated intestinal fluid assessed as compound remaining at pH 7.5 after 1 hr by HPLC analysis; type: ADME; conditions: read-out: Stability; procedure, shortened: as §5
# [14] = Second dissociation constant, pKa2 of the compound by 31P NMR analysis
# Procedure, shortened: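 pKa2 derived from the pH dependence of the observed 31P NMR chemical shift across solutions of varying pH, by sigmoidal fit (titration-type curve); at 25 °C.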
# [15] = target: T1, Alkaline phosphatase, tissue-nonspecific isozyme (Bos taurus, UniProt P09487); assay: Prodrug conversion in glycine buffer assessed as bovine intestinal mucosal alkaline phosphatase-mediated triptolide and formaldehyde formation at pH 9.8; type: ADME; conditions: cattle, isolated protein
# T1 sequence (P09487 whole entry): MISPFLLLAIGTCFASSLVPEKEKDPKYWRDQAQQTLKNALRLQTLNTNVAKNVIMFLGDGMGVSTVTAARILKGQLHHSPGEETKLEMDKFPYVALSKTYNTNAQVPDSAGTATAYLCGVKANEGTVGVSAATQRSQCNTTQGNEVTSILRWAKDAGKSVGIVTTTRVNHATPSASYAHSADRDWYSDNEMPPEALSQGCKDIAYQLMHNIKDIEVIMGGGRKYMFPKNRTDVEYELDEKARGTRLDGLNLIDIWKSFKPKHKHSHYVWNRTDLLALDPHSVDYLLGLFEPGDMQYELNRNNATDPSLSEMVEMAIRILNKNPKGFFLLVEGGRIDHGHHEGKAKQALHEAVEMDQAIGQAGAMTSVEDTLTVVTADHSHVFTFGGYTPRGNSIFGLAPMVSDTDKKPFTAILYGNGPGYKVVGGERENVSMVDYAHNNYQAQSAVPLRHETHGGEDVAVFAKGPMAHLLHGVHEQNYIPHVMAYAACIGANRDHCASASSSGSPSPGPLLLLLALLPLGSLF
# [16] = Chemical stability of the compound in buffer assessed as compound remaining at pH 1 after 8 hrs by HPLC analysis; type: physicochemical; conditions: read-out: Stability
# Mus musculus [17] = assay: Toxicity in athymic nude mouse xenografted with human A2780 cells assessed as moribund condition at 1.2 mg/kg, po administered for 30 days; type: organism-based; conditions: in vivo, 720 h; procedure, shortened: as §3
# [18] = Stability of the compound in simulated gastric fluid assessed as compound remaining after 2 hrs by HPLC analysis
# [19] = Stability of the compound in simulated intestinal fluid assessed as compound remaining at pH 7.5 after 24 hrs by HPLC analysis; type: ADME; conditions: read-out: Stability; procedure, shortened: as §5
# Mus musculus [20] = assay: Toxicity in athymic nude mouse xenografted with human HT-29 cells assessed as mortality at 0.9 mg/kg, ip administered for 2 weeks followed by 3 times per week; type: organism-based; conditions: in vivo, 336 h; procedure, shortened: as §1
# [21] = Shelf life of the compound in buffer assessed as time for 10% loss of compound at 4 degC at pH 7.4; type: physicochemical; procedure, shortened: as §2
# [22] = Chemical stability of the compound in buffer assessed as compound remaining at pH 9 after 4 hrs by HPLC analysis; type: physicochemical; conditions: read-out: Stability
# Mus musculus [23] = assay: Toxicity in athymic nude mouse xenografted with human A2780 cells assessed as anorexia at 1.2 mg/kg, po administered for 30 days; type: organism-based; conditions: in vivo, 720 h; procedure, shortened: as §3
# [24] = Chemical stability of the compound in buffer assessed as compound remaining at pH 1 after 2 hrs by HPLC analysis; type: physicochemical; conditions: read-out: Stability
# [25] = Chemical stability of the compound in buffer assessed as compound remaining at pH 7.4 after 2 hrs by HPLC analysis; type: physicochemical; conditions: read-out: Stability
# [26] = Stability of the compound in simulated intestinal fluid assessed as compound remaining at pH 7.5 after 8 hrs by HPLC analysis; type: ADME; conditions: read-out: Stability; procedure, shortened: as §5
# [27] = Chemical stability of the compound in buffer assessed as compound remaining at pH 6 after 8 hrs by HPLC analysis; type: physicochemical; conditions: read-out: Stability
# [28] = Chemical stability of the compound in buffer assessed as pseudo-first-order rate constant at 50 degC at pH 7.4 by Arrhenius plot analysis; type: physicochemical
compound,measurement,setting,value
CC(C)[C@]12O[C@H]1[C@@H]1O[C@]13[C@]1(O[C@H]1C[C@H]1C4=C(CC[C@@]13C)C(=O)OC4)[C@@H]2OCOP(=O)([O-])[O-].[Na+].[Na+] [MINNELIDE],Activity,Mus musculus [1],Toxic
same,K,[2],6.5 ×10⁻⁶ /hr
same,remaining at 4 h,[3],62%
same,Activity,Mus musculus [4],Toxic
same,Activity,HT-29 [5],Active
same,remaining at 4 h,[6],95%
same,remaining at 24 h,[7],100%
same,remaining at 1 h,[8],100%
same,Activity,HT-29 [9],Active
same,t1/2,[10],12.2 yr
same,remaining at 4 h,[11],100%
same,Time,[12],0.14 yr
same,remaining at 1 h,[13],100%
same,pKa,[14],6.61
same,Drug metabolism,[15],metabolite_detected
same,remaining at 8 h,[16],39%
same,Activity,Mus musculus [17],Toxic
same,remaining at 2 h,[18],85%
same,remaining at 24 h,[19],99%
same,Activity,Mus musculus [20],Toxic
same,Time,[21],1.9 yr
same,remaining at 4 h,[22],100%
same,Activity,Mus musculus [23],Toxic
same,remaining at 2 h,[24],79%
same,remaining at 2 h,[25],100%
same,remaining at 8 h,[26],99%
same,remaining at 8 h,[27],100%
same,K,[28],0.001052 h⁻¹
